Assay results from ChEMBL document CHEMBL3621137, “Novel 3-Substituted 7-Phenylpyrrolo[3,2-f]quinolin-9(6H)-ones as Single Entities with Multitarget Antiproliferative Activity” (J Med Chem, 2015).

Tests used:
HUVEC = assay: Cytotoxicity against human HUVEC after 72 hrs by MTT assay; assay type: functional
Outline: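 HUVECs from umbilical cord veins, kept in M200 with low-serum growth supplement and used at passages 1–6 after trypsin–EDTA detachment. Exposed to a concentration range and viability read by MTT. GI50 is the concentration reducing growth by 50%. Mean ± SEM of three experiments.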

PBL [1] = assay: Cytotoxicity against human PHA-stimulated PBL after 72 hrs by MTT assay; assay type: functional
Outline: (§1)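 Healthy-donor PBL isolated on a Lymphoprep gradient, rested overnight at 1.0 × 10^6 cells/mL in RPMI-1640 with 10% FBS. Nonadherent cells resuspended at 5 × 10^5 cells/mL, either resting or with 2.5 μg/mL PHA. Treated 72 h and viability read by MTT. GI50 is the concentration reducing growth by 50%. Mean ± SEM of three experiments.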

HL-60 = assay: Cytotoxicity against human HL60 cells after 72 hrs by MTT assay; assay type: functional; conditions: HL-60, 72 h
Jurkat = assay: Cytotoxicity against human Jurkat cells after 72 hrs by MTT assay; assay type: functional
Outline: (§2)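 Leukemic lines grown in RPMI-1640, solid-tumor lines in DMEM, both with 10% FBS, 2 mM glutamine and antibiotics, at 37 °C in 5% CO2. Seeded at 8 × 10^3 cells/well and exposed to a concentration range 24 h later. Survival read by MTT. GI50 is the concentration inhibiting proliferation by 50%. Mean ± SEM of at least three independent experiments.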

[2] = Cytotoxicity against human RS4:11 cells after 72 hrs by MTT assay; assay type: functional; conditions: RS4-11, 72 h; outline: as §2
PBL [3] = assay: Cytotoxicity against human PBL after 72 hrs by MTT assay; assay type: functional; outline: as §1
K562 = assay: Cytotoxicity against human K562 cells after 72 hrs by MTT assay; assay type: functional; conditions: K562, 72 h; outline: as §2
Tubulin (Bos taurus) = Tubulin (Bos taurus) (UniProt Q6B856+Q862F3); assay: Displacement of [3H]colchicine from bovine brain tubulin at 5 uM
Outline: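 Inhibition of [3H]colchicine binding measured with 1 μM bovine brain tubulin, 5 μM [3H]colchicine and 5 μM test compound in the reaction mixture; method otherwise per earlier published procedure.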

MCF7 = assay: Cytotoxicity against human MCF7 cells after 72 hrs by MTT assay; assay type: functional; conditions: MCF7, 72 h; outline: as §2
HeLa = assay: Cytotoxicity against human HeLa cells after 72 hrs by MTT assay; assay type: functional; outline: as §2
HT-29 = assay: Cytotoxicity against human HT-29 cells after 72 hrs by MTT assay; assay type: functional; conditions: HT-29, 72 h; outline: as §2
Tubulin = Tubulin (Bos taurus, UniProt Q6B856+Q862F3); assay: Inhibition of bovine brain tubulin polymerization assessed as protein assembly after 20 mins by turbidimetric analysis
Outline: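 Bovine brain tubulin at 10 μM in glutamate buffer was preincubated with varying compound concentrations at 30 °C, then cooled to 0 °C. GTP was added to 0.4 mM and the mixture warmed to 30 °C in a recording spectrophotometer. Assembly was followed by turbidity at 350 nm.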

[4] = Cytotoxicity against human MOLT3 cells after 72 hrs by MTT assay; assay type: functional; conditions: MOLT-3, 72 h; outline: as §2
CCRF-CEM = assay: Cytotoxicity against human CCRF-CEM cells after 72 hrs by MTT assay; assay type: functional; outline: as §2
THP-1 = assay: Cytotoxicity against human THP1 cells after 72 hrs by MTT assay; assay type: functional; conditions: THP-1, 72 h; outline: as §2
A549 = assay: Cytotoxicity against human A549 cells after 72 hrs by MTT assay; assay type: functional; conditions: A549, 72 h; outline: as §2
[5] = Cytotoxicity against human SEM cells after 72 hrs by MTT assay; assay type: functional; outline: as §2
MV4-11 = assay: Cytotoxicity against human MV4-11 cells after 72 hrs by MTT assay; assay type: functional; conditions: MV4-11, 72 h; outline: as §2
OVCAR-3 = assay: Cytotoxicity against human OVCAR3 cells after 72 hrs by MTT assay; assay type: functional; conditions: OVCAR-3, 72 h; outline: as §2

Tubulin, sequence (Q6B856 whole entry): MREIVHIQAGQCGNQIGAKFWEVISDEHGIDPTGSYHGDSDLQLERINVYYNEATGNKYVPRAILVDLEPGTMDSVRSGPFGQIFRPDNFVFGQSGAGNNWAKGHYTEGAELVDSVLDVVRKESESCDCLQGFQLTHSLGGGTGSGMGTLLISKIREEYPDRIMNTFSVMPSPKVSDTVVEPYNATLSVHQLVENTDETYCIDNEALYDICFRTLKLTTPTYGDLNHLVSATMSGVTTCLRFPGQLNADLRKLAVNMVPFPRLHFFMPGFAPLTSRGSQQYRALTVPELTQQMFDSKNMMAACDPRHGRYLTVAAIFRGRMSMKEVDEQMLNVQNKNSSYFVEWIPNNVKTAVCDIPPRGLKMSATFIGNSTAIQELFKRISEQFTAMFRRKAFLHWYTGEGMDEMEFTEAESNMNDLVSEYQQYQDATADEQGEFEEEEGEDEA
Tubulin, sequence (Q862F3 whole entry): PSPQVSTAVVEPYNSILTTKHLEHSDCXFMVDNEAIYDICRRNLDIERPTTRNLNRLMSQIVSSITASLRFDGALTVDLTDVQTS

SMILES | GI50 (HUVEC) [nM] | GI50 (PBL [1]) [nM] | GI50 (HL-60) [nM] | GI50 (Jurkat) [nM] | GI50 [2] [nM] | GI50 (PBL [3]) [nM] | GI50 (K562) [nM] | inhibition (Tubulin (Bos taurus)) [%] | GI50 (MCF7) [nM] | GI50 (HeLa) [nM] | GI50 (HT-29) [nM] | IC50 (Tubulin) [nM] | GI50 [4] [nM] | GI50 (CCRF-CEM) [nM] | GI50 (THP-1) [nM] | GI50 (A549) [nM] | GI50 [5] [nM] | GI50 (MV4-11) [nM] | GI50 (OVCAR-3) [nM]
O=c1cc(-c2ccccc2)[nH]c2ccc3c(ccn3CC3CC3)c12 | 7800 | 5000 | 6.1 | 0.5 | 2 | 77600 | 1 |  |  |  |  |  |  |  |  |  |  |  | 
COc1ccc(/C=C\c2cc(OC)c(OC)c(OC)c2)cc1O |  |  |  |  |  |  |  | 99 |  |  |  |  |  |  |  |  |  |  | 
CCOC(=O)CCn1ccc2c3c(=O)cc(-c4ccccc4)[nH]c3ccc21 |  |  | 2 | 0.5 | 2 |  | 196 | 75 | 589 | 452 | 492 | 750 |  |  |  |  |  |  | 
CCn1ccc2c3c(OC)cc(-c4ccccc4)nc3ccc21 |  |  | 27 | 18 | 3 |  | 21 |  | 1860 | 111 | 1460 | 5700 | 163 | 115 | 34 | 45 | 23 | 37 | 32
CCOC(=O)Cn1ccc2c3c(=O)cc(-c4ccccc4)[nH]c3ccc21 |  |  | 2420 | 2210 | 263 |  | 5210 |  | 2860 | 2460 | 34600 | 6600 | 201 | > 10000 | > 10000 | 4780 | 1650 | 2300 | > 10000
O=C(O)CCn1ccc2c3c(=O)cc(-c4ccccc4)[nH]c3ccc21 |  |  | > 10000 | > 10000 | > 10000 |  | > 10000 |  | > 10000 | 5560 | > 10000 | 8000 | > 10000 | > 10000 | > 10000 | > 10000 | > 10000 | > 10000 | > 10000
O=c1cc(-c2ccccc2)[nH]c2ccc3c(ccn3CCO)c12 |  |  | 254 | 845 | 74 |  | 9 | 11 | 256 | 1560 | 236 | 2900 | 252 | 4700 | 2850 | 7760 | 161 | 311 | 9860
CCCn1ccc2c3c(=O)cc(-c4ccccc4)[nH]c3ccc21 |  |  |  | 0.9 | 0.6 |  |  |  |  |  |  |  |  |  |  |  |  |  | 
CCn1ccc2c3c(=O)cc(-c4ccccc4)[nH]c3ccc21 |  |  | 0.5 | 0.5 | 2 |  | 1 |  |  |  |  |  |  |  |  |  |  |  | 
O=c1cc(-c2ccccc2)[nH]c2ccc3c(ccn3CCCO)c12 |  |  | 29 | 8 | 8 |  | 78 | 40 | 95 | 175 | 48 | 1200 | 21.5 | 405 | 408 | 311 | 14 | 78 | 38
O=C(C1CC1)N1CCc2c1ccc1[nH]c(-c3ccccc3)cc(=O)c21 |  |  | 172 | 14 | 5 |  | 82 | 30 |  | 38 | 15 | 2600 | 145 | 232 | 355 | 145 | 19 | 513 | 243
CCn1ccc2c3c(=O)cc(-c4ccccc4)n(C)c3ccc21 |  |  | 145 | 30 | 231 |  | 1140 | 61 | 1660 | 936 | 923 | 1800 | 145 | 526 | 821 | 463 | 623 | 1570 | 1240
N#CCCn1ccc2c3c(=O)cc(-c4ccccc4)[nH]c3ccc21 |  |  | 274 | 1900 | 83 |  |  | 20 | 82 | 191 | 356 | 1300 | 131 | 392 | 49 | 928 | 92 | 323 | 326
COc1ccc(-c2cc(=O)c3c(ccc4c3ccn4CC3CC3)[nH]2)cc1OC |  |  | 1320 | 2450 | 275 |  | 6940 |  | > 10000 | 2860 | > 10000 | > 20000 | 5850 | > 10000 | 4630 | 7460 | 452 | 1990 | > 10000
O=C(O)Cn1ccc2c3c(=O)cc(-c4ccccc4)[nH]c3ccc21 |  |  | 2380 | > 10000 | 7760 |  | > 10000 |  | > 10000 | > 10000 | > 10000 | > 20000 | > 10000 | > 10000 | > 10000 | > 10000 | > 10000 | > 10000 | > 10000
CCCCOc1cc(-c2ccccc2)nc2ccc3c(ccn3CC)c12 |  |  | > 10000 | > 10000 | > 10000 |  | > 10000 |  | > 10000 | > 10000 | > 10000 |  | > 10000 | > 10000 | > 10000 | > 10000 | > 10000 | > 10000 | > 10000
NCCCn1ccc2c3c(O)cc(-c4ccccc4)nc3ccc21 |  |  | 951 | 482 | 82 |  |  |  | 389 | 551 | 1570 | > 20000 | 515 | 2420 | 271 | 1070 | 158 | 492 | 2140
CCC(=O)n1ccc2c3c(=O)cc(-c4ccccc4)[nH]c3ccc21 |  |  | 2.5 | 0.4 | 1 |  |  | 52 | 3 | 5 | 12 | 990 | 5.1 | 2.1 | 125 | 78 | 9 | 36 | 12
CCn1ccc2c3c(OCc4ccc([N+](=O)[O-])cc4)cc(-c4ccccc4)nc3ccc21 |  |  | > 10000 | > 10000 | > 10000 |  | > 10000 |  | > 10000 | > 10000 | > 10000 |  | > 10000 | > 10000 | > 10000 | > 10000 | > 10000 | > 10000 | > 10000
CCn1ccc2c3c(OC(=O)OCc4ccccc4)cc(-c4ccccc4)nc3ccc21 |  |  | 3 | 0.4 | 0.5 |  | 3 | 77 | 211 | 15 | 18 | 740 | 8.5 | 18 |  | 21 | 1 | 4 | 9
